A word on the Ki: it is the equilibrium dissociation constant of an inhibitor or competing ligand from its target. The low end stands for tighter binding, the high end for weaker binding. What is called ED50 is the dose that gives a 50% effect, or the effect in half of the subjects.

SMILES strings stand for the structures.

Among the data in ChEMBL document CHEMBL1125569, “5-HT3 receptor antagonists. 1. New quinoline derivatives” (J Med Chem, 1992) are Ki and ED50 values, retold here.

The target of assay [1] is T1, Serotonin 3 (5-HT3) receptor (Rattus norvegicus, UniProt P35563+Q9JJ16).
T1 sequence (P35563 whole entry): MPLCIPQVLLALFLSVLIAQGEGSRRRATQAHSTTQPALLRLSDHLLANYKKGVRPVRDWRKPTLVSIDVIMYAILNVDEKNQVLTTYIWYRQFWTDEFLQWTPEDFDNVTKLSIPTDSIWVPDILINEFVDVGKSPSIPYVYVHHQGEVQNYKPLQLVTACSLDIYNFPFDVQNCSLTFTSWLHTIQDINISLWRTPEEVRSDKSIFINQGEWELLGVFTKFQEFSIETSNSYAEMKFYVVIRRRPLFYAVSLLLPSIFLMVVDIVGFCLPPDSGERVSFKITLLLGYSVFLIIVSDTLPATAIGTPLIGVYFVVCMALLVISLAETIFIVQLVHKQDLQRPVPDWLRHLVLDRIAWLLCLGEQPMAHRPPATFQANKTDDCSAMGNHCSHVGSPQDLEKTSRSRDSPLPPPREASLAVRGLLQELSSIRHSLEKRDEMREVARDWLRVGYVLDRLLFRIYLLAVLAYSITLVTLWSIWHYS
T1 sequence (Q9JJ16 whole entry): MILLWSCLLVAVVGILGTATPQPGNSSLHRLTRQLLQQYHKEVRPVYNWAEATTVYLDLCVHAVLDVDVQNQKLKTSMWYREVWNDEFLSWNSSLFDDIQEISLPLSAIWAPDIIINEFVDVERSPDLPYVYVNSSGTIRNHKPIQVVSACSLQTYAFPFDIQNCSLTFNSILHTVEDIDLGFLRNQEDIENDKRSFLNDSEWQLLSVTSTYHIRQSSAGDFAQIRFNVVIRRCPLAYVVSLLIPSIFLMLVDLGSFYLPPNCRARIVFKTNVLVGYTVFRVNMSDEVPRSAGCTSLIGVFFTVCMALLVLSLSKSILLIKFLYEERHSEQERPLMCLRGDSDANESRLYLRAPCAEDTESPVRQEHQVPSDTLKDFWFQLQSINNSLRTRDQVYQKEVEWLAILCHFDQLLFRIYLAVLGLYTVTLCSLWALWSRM
Put plainly: Ability to displace [3H]quipazine binding to 5-hydroxytryptamine 3 receptor sites in NG 108-15. The format is protein-complex assay. The method, boiled down: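 Membranes from 3 × 10^6 NG 108-15 cells in 20 mM Tris-HCl pH 7.5 with 154 mM NaCl. Incubated with 2 nM [3H]quipazine and varying test concentrations, 37 °C for 60 min. Stopped with ice-cold buffer, then GF/C filtration and scintillation counting. Nonspecific binding defined with 10 μM MDL 72222. […] Mean ± SEM, n = 3.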

For assay [2], the target named is Serotonin 3 (5-HT3) receptor (Rattus norvegicus) (UniProt P35563+Q9JJ16). Put plainly: Inhibition of 5-HT induced bradycardia [Benzold-Jarisch (BJ) reflex test] in rats at 5 min administered intravenously. The format is functional. A digest of the protocol: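 Male Wistar rats (230–330 g) under urethane (1.25 g/kg ip), tracheal cannula. Blood pressure taken from the left carotid, heart rate from the pressure trace. Compounds given iv via jugular vein. Bezold-Jarisch reflex evoked by bolus iv 5-HT 30 μg/kg, with challenges every 12 min. ED50 is the dose halving 5-HT bradycardia, by linear regression, 4 rats.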

Assay [3] deals with T1, Serotonin 3 (5-HT3) receptor. Put plainly: Compound was evaluated for its ability to displace [3H]quipazine binding to 5-hydroxytryptamine 3 receptor sites in NG 108-15. The format is protein-complex assay.
For the next assay, the species on record is Rattus norvegicus. Put plainly: animal or person. The format is functional. As to conditions: 5 min.

As for `CN1C2CCC1CC(NC(=O)c1cc(O)nc3ccccc13)C2` (stereo not drawn), the Ki in assay [1] is over 100 nM.
On the same count and under the same terms, to `CC(C)Oc1cc(C(=O)NC2CC3CCC(C2)N3C)c2ccccc2n1` (stereo not drawn) belongs 53 nM.
In assay [1], `CCCCOc1cc(C(=O)NC2CC3CCC(C2)N3C)c2ccccc2n1` (stereo not drawn) registered a Ki of 19 nM.
In turn, `CN1C2CCC1CC(NC(=O)c1cc(=O)n(C)c3ccccc13)C2` (stereo not drawn) displayed an inhibitory constant (Ki) in assay [1] of over 100 nM.
`CC(C)Oc1cc(C(=O)OC2CC3CCC(C2)N3C)c2ccccc2n1` (stereo not drawn) registered a Ki in assay [1] of 0.31 nM. The compound further registered an ED50 in assay [2] of 1.62 mg/kg.
`CCCCn1c(=O)cc(C(=O)NC2CC3CCC(C2)N3C)c2ccccc21` (stereo not drawn) displayed a Ki in assay [1] of 60 nM.
With `CN1C2CCC1CC(OC(=O)c1ccnc3ccccc13)C2` (stereo not drawn), in assay [3], the Ki amounted to 7.1 nM.
Compound `CCCCn1c(=O)cc(C(=O)OC2CC3CCC(C2)N3C)c2ccccc21` (stereo not drawn) had a Ki in assay [1] of 0.68 nM. Moreover, in assay [2], the ED50 came to 0.041 mg/kg.
For the compound `CC(C)Cn1c(=O)cc(C(=O)OC2CC3CCC(C2)N3C)c2ccccc21` (stereo not drawn), affinity in assay [1] was put at a Ki of 0.47 nM. The ED50 in assay [2] amounted to 0.069 mg/kg.
`CCCCOc1cc(C(=O)OC2CC3CCC(C2)N3C)c2ccccc2n1` (stereo not drawn) gave an inhibition constant (Ki) in assay [1] of 0.39 nM. Also, the median effective dose (ED50) in assay [2] is 0.2 mg/kg.
Regarding `COc1cc(C(=O)OC2CC3CCC(C2)N3C)c2ccccc2n1` (stereo not drawn), in assay [1], affinity was put at a Ki of 0.58 nM. For the same compound, the 50% effect level in assay [2] (ED50) was put at a dose of 5.64 mg/kg.
The compound `CCCCCCn1c(=O)cc(C(=O)OC2CC3CCC(C2)N3C)c2ccccc21` (stereo not drawn) displayed an inhibitory constant (Ki) in assay [1] of 1.1 nM.
In assay [1], `CCCCCCOc1cc(C(=O)OC2CC3CCC(C2)N3C)c2ccccc2n1` (stereo not drawn) returned a Ki of 3.2 nM. In assay [2], this compound had an ED50 of 7.68 mg/kg.
Regarding `CN1C2CCC1CC(NC(=O)c1cc(=O)n(-c3ccccc3)c3ccccc13)C2` (stereo not drawn), the affinity in assay [1], expressed as Ki, was 63 nM.
With `CN1C2CCC1CC(OC(=O)c1cc(=O)n(-c3ccccc3)c3ccccc13)C2` (stereo not drawn), in assay [1], the Ki stood at 0.51 nM. This compound gave an ED50 in assay [2] of 0.044 mg/kg.
In assay [1], `CCCCCn1c(=O)cc(C(=O)OC2CC3CCC(C2)N3C)c2ccccc21` (stereo not drawn) registered a Ki of 0.96 nM. Moreover, it took a dose of 0.059 mg/kg to reach the 50% effect level in assay [2] (ED50).
`CCCCN1C(=O)CC(C(=O)OC2CC3CCC(C2)N3C)c2ccccc21` (stereo not drawn) displayed a Ki in assay [1] of 8.7 nM.
On to `CN1C2CCC1CC(OC(=O)c1cc(=O)n(Cc3ccccc3)c3ccccc13)C2` (stereo not drawn), for which the affinity in assay [1], expressed as Ki, was 1.3 nM.
Turning to `CCCCn1c(=O)c(CC)c(C(=O)OC2CC3CCC(C2)N3C)c2ccccc21` (stereo not drawn), the Ki in assay [1] stood at 160 nM.
As for `CCCOc1cc(C(=O)OC2CC3CCC(C2)N3C)c2ccccc2n1` (stereo not drawn), the Ki in assay [1] stood at 0.32 nM. This compound registered an ED50 in assay [2] of 6.78 mg/kg.
On the same counts, the results for `CCOc1cc(C(=O)OC2CC3CCC(C2)N3C)c2ccccc2n1` (stereo not drawn) are 0.88 nM and 0.07 mg/kg.
In assay [1], `CC(C)n1c(=O)cc(C(=O)OC2CC3CCC(C2)N3C)c2ccccc21` (stereo not drawn) gave a Ki of 0.032 nM. In assay [2], the 50% effective dose (ED50) came to 0.081 mg/kg.
On the same counts, the results for `CC(C)CCn1c(=O)cc(C(=O)OC2CC3CCC(C2)N3C)c2ccccc21` (stereo not drawn) are 1.5 nM and 0.059 mg/kg.
`CCCn1c(=O)cc(C(=O)OC2CC3CCC(C2)N3C)c2ccccc21` (stereo not drawn): in assay [1], the affinity, expressed as Ki, was 0.45 nM. For the same compound, in assay [2], the 50% effect level (ED50) was put at a dose of 0.33 mg/kg.
Consider `CN1C2CCC1CC(OC(=O)c1cc(=O)n(C)c3ccccc13)C2` (stereo not drawn), for which the Ki in assay [1] came out at 2.6 nM. Also, in assay [2], the median effective dose (ED50) was found to be 0.18 mg/kg.
In assay [1], `CCCn1c(=O)cc(C(=O)NC2CC3CCC(C2)N3C)c2ccccc21` (stereo not drawn) registered a Ki of 67 nM.
As to `Cc1nccn1CC1CCc2c(c3ccccc3n2C)C1=O` (stereo not drawn) [ONDANSETRON], the ED50 in the assay listed under Rattus norvegicus turned out to be 0.021 mg/kg.
On to `CCCCn1c(=O)c(CC)c(C(=O)NC2CC3CCC(C2)N3C)c2ccccc21` (stereo not drawn), for which, in assay [1], the Ki is over 100 nM.
In turn, `CN1C2CCC1CC(OC(=O)c1cc(O)nc3ccccc13)C2` (stereo not drawn) had a Ki in assay [3] of 4.4 nM. In addition, the median effective dose (ED50) in the assay filed under Rattus norvegicus is 0.017 mg/kg.
`CCCOc1cc(C(=O)NC2CC3CCC(C2)N3C)c2ccccc2n1` (stereo not drawn) gave a Ki in assay [1] of 42 nM.
Still for that read-out and setting: the value for `CN1C2CCC1CC(NC(=O)c1ccnc3ccccc13)C2` (stereo not drawn) was over 100 nM; that for `CCCCn1c(=O)cc(C(=O)OC2CC3CCC(C2)N3C)c2cc(C)ccc21` (stereo not drawn) was 44 nM.
`CC(C)COc1cc(C(=O)OC2CC3CCC(C2)N3C)c2ccccc2n1` (stereo not drawn): the Ki in assay [1] was determined as 0.44 nM. Further, in assay [2], the ED50 turned out to be 0.24 mg/kg.
Taken in the same sequence, the figures for `CCCCCOc1cc(C(=O)OC2CC3CCC(C2)N3C)c2ccccc2n1` (stereo not drawn) were 0.86 nM and 1.13 mg/kg.
Compound `CCn1c(=O)cc(C(=O)OC2CC3CCC(C2)N3C)c2ccccc21` (stereo not drawn) had a Ki in assay [1] of 1.1 nM. In assay [2], the ED50 was found to be 0.022 mg/kg.
